Results on 14 compounds are retold here after PubChem BioAssay.

Activity calls are given as the source filed them.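 The calls were made as follows, unless noted: active = visually confirmed hit in the image check and inhibition above 20%; inconclusive = visually confirmed hit but inhibition not above 20%; inactive = no visual hit in the image check.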

The nature of test [1]: inhibitors of TNFa-induced NFkB p65 translocation, primary screen, imaging, HUVEC, MLSMR starter and 10KST1 sets (AID 438;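 active = inhibition above 20% together with a positive visual image hit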;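 also: compound added about 3h40 before a 20 min TNFalpha stimulation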;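 as to inhibition: signal is the nuclear over cytoplasmic p65 intensity ratio per well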). The following applies: HUVEC TNFa-induced p65 nuclear translocation; cell count: measured here: nuclei count (cytotoxicity indicator), at 2.08 µM; inhibition: at 2 µM, stronger effect = higher value, 0% TNFa-plus-vehicle, 100% no-TNFa wells.
Test [2] can be described thus: inhibitors of mutant huntingtin aggregation, primary screen, imaging, exon1htt(103Q)mCFP cells, high-content imaging (AID 483;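 active = visual image review flags a hit and inhibition of aggregation exceeds 20%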;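 also: compound exposure lasted 3 days before fixation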;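 as to nuclei count: percent of the per-plate median nuclei count of sample wells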). The settings on record: exon1htt(103Q)mCFP cell line, aggregate imaging, at 2 µM; inhibition of aggregation: stronger effect = higher value; nuclei count: measured here: cell count, toxicity.
Test [3] in a line: inhibitors of E-selectin induction by TNFa, primary screen, imaging, HUVEC, immunofluorescence, MLSMR starter and 10KST1 sets (AID 487).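 As to inhibition: signal is fraction of cell area covered by stained E-selectin grains.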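 As to nuclei count: 100% = median nuclei count of all wells on the same plate.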 The settings on record: HUVEC TNFalpha-induced E-selectin immunofluorescence imaging, at 2 µM; inhibition: stronger effect = higher value; nuclei count: measured here: cell number, toxicity.
Test [4] has as its target Voltage-gated potassium channel subunit beta-2 (Rattus norvegicus) (UniProt P62483). The experiment in a line: KvBeta enzyme negative modulators, primary screen, biochemical, NADPH fluorescence (AID 622;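 active = fluorescence slope higher than the sample average by over 3 SD, cut at about -0.22 in these data, passing the limit was not always enough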;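 also: slope of raw intensity against log time taken from 70 to 1610 s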). The settings on record: recombinant KvBeta, 4-cyanobenzaldehyde reduction, at 10 µM, stronger effect = higher value.
Test [5] has the same target. Put plainly: KvBeta positive modulators, primary screen, biochemical, NADPH fluorescence (AID 623;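 active = NADPH fluorescence slope more negative than the mean of all samples by about 3 SD, 99.7% confidence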;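 also: fluorescence intensity change per second fitted from 20 to 320 s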). The settings on record: Recombinant KvBeta, NADPH fluorescence decrease slope, 10 min; at 10 µM; stronger effect = lower value.
Test [6] addresses Muscarinic acetylcholine receptor M4 (Homo sapiens) (UniProt P08173). The experiment in a line: compounds altering M4/GIRK thallium flux, either direction, primary screen, M4 allosteric agonist project, cell-based, HEK293 M4/GIRK, BTC-AM (AID 625;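 active = fluorescence slope after compound addition differing from the mean of all tested samples at 99.7% confidence, mostly higher but some lower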;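 also: thallium influx through GIRK channels coupled to M4 in HEK293 cells with BTC-AM dye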). The settings on record: at 10 µM, actives lie on both sides. An outline of the steps:
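Assay system: HEK293 cells with M4 receptor and GIRK channels / Controls: carbachol and DMSO controls / Schedule: 1 h dye loading, 2 min kinetic read / Technique: kinetic fluorescence with BTC-AM dye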

Test [7] in a line: inhibitors of Sendai virus-induced IRF3 signaling, primary screen, TLR/RLR signaling modifier project, cell-based, Sendai virus stimulus, luciferase, 10K MLSCN set (AID 602276;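 active = inhibition at or above 50% at 10 µM; inactive = inhibition below 50%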;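 also: firefly luciferase from ISG56 promoter only with Renilla not read in this screen; 0% = Sendai virus plus DMSO and 100% = medium plus DMSO without virus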). The following applies: HEK293 RL24 IRF3 luciferase reporter, at 10 µM, stronger effect = higher value.
Test [8] in a line: inhibitors of poly I:C-induced TLR3 signaling, primary screen, cell-based, poly I:C stimulus, luciferase, 10K MLSCN set (AID 602277;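 active = inhibition of the reporter signal at or above 50%; inactive = inhibition below 50%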). The settings on record: HEK293-TLR3 RL24 IRF3 luciferase reporter, at 10 µM, stronger effect = higher value.

Muscarinic acetylcholine receptor M4 (Homo sapiens), sequence (P08173 whole entry, looked up): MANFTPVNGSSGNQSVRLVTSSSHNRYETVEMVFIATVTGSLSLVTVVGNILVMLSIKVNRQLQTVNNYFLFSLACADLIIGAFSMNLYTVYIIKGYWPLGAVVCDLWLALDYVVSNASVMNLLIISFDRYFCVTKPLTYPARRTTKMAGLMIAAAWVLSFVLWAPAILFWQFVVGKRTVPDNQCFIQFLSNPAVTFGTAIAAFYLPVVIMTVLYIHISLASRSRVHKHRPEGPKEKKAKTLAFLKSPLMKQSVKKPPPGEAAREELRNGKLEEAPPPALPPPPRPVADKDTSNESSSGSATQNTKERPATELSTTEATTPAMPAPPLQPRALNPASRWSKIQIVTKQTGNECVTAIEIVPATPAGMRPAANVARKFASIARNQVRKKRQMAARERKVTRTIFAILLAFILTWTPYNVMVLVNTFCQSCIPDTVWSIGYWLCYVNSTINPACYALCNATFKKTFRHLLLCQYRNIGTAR
Voltage-gated potassium channel subunit beta-2 (Rattus norvegicus), sequence (P62483 whole entry, looked up): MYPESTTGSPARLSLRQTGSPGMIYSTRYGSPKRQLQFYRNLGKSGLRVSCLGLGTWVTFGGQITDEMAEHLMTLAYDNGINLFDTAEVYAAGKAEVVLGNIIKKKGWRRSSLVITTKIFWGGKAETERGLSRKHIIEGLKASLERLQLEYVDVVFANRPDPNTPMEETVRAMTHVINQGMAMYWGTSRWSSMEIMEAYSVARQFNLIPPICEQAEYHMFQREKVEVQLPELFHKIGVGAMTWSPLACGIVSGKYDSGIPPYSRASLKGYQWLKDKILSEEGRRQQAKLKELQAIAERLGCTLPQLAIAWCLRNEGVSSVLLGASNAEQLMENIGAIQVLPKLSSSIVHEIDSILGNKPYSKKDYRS

As to `CC(C)(C)C(=O)Cn1c(=N)n(Cc2ccccc2)c2ccccc21`, the cell count in test [1] amounted to 394. For the same compound, the inhibition was 6.1% (inactive) in test [1], 20.9% (inactive) in test [3], 20% (inactive) in test [7] and 17.2% (inactive) in test [8]. In test [2], the inhibition of aggregation is 8.9% (inactive). In addition, the nuclei count was 99.1% in test [2] and 96% in test [3]. For the same compound, the fluorescence slope in test [4] was -0.409 (inactive); in test [6], 0.00407 (inactive). Also, the NADPH fluorescence slope in test [5] was 4.3e-05 (inactive).

With `NC(=O)c1sc2nc(N3CCCCC3)c3c(c2c1N)CCCC3`, the cell count in test [1] is 369. Further, the inhibition in test [1] was 8.4% (inactive); in test [3] it was 26.5% (inactive); in test [7], 1.9% (inactive); in test [8], 10.7% (inactive). Further, the inhibition of aggregation in test [2] was -12.2% (inactive). For the same compound, the nuclei count was 118% in test [2] and 111% in test [3]. The fluorescence slope in test [4] was 1.5e-14 (active); in test [6], 0.00601 (inactive). In addition, the NADPH fluorescence slope in test [5] is 0 (inactive).

For `CC(=O)N1CCC2(CC1)CC(=O)c1cc(OCC(=O)NCc3ccco3)ccc1O2`, in test [1], the cell count came out at 376. In addition, the inhibition in test [1] was 6.6% (inactive); in test [3], -143% (inactive); in test [7], -7.82% (inactive); in test [8] it was 2.06% (inactive). For the same compound, the inhibition of aggregation in test [2] is -16.2% (inactive). In addition, the nuclei count in test [2] worked out at 113%; in test [3] it was 97.8%. Also, the values for the fluorescence slope in test [4] and in test [6] were -0.253 (inactive) and 0.00743 (inactive), respectively. In addition, the NADPH fluorescence slope in test [5] was 1.5e-05 (inactive).

`CC(=O)N1CCc2cc(S(=O)(=O)CCC(=O)N3CCN(c4ccccn4)CC3)ccc21`: the cell count in test [1] was 592. For the same compound, the inhibition in test [1] is -2.7% (inactive); in test [3], -65.1% (inactive); in test [7], -15.2% (inactive); in test [8], -27.2% (inactive). Also, the inhibition of aggregation in test [2] was 2.8% (inactive). The results for the nuclei count in test [2] and in test [3] were 107% and 94.5%, respectively. For the same compound, the fluorescence slope in test [4] was -0.456 (inactive); in test [6], 0.0102 (inactive). The NADPH fluorescence slope in test [5] is 5.1e-05 (inactive).

With `Cc1cccc2cc(CN(Cc3nnnn3Cc3ccco3)C3CCCC3)c3nnnn3c12`, in test [1], the cell count worked out at 719. Besides, the inhibition in test [1] is -2.8% (inactive); in test [3] it was -14% (inactive); in test [7] it was 9.99% (inactive); in test [8] it was 13% (inactive). Also, the inhibition of aggregation in test [2] is 4.4% (inactive). The nuclei count in test [2] amounted to 113%; in test [3], 116%. The figures for the fluorescence slope in test [4] and in test [6] were -0.451 (inactive) and 0.00551 (inactive), respectively. For the same compound, the NADPH fluorescence slope in test [5] was 3.4e-05 (inactive).

Regarding `O=C(Nc1ccc(Cl)cc1)N1CCSCC1`, in test [1], the cell count was 358. Moreover, the inhibition in test [1] is 6.3% (inactive); in test [3], 37.4% (inactive); in test [7] it was -2.29% (inactive); in test [8], -14.3% (inactive). Also, in test [2], the inhibition of aggregation is -8.3% (inactive). For the same compound, the results for the nuclei count in test [2] and in test [3] were 104% and 84.1%, respectively. Also, the fluorescence slope in test [4] is -0.494 (inactive); in test [6] it was 0.00504 (inactive). In addition, the NADPH fluorescence slope in test [5] is -3e-05 (inactive).

As for `CC(=O)N1C(=O)N(C)C2C1N(C(C)=O)C(=O)N2C` (centres undefined), the cell count in test [1] is 395. Moreover, the inhibition in test [1] was 5.4% (inactive); in test [3], -4.1% (inactive); in test [7], 11.1% (inactive); in test [8], 16.5% (inactive). In addition, in test [2], the inhibition of aggregation is 7.3% (inactive). Also, the results for the nuclei count in test [2] and in test [3] were 96.4% and 98.6%, respectively. Moreover, the fluorescence slope is -0.574 (inactive) in test [4] and 0.00666 (inactive) in test [6]. The NADPH fluorescence slope in test [5] is -5e-05 (inactive).

`CC(=O)Nc1ccc(S(=O)(=O)n2nc(C)cc2C)cc1`: in test [1], the cell count stood at 495. Also, the inhibition is -20.7% (inactive) in test [1], -163% (inactive) in test [3], 10% (inactive) in test [7] and 7.63% (inactive) in test [8]. Besides, in test [2], the inhibition of aggregation is -16.2% (inactive). Further, the nuclei count in test [2] came out at 108%; in test [3], 105%. The fluorescence slope in test [4] was -0.546 (inactive); in test [6] it was 0.00409 (inactive). Also, the NADPH fluorescence slope in test [5] was -0.000136 (inactive).

Regarding `CC(C(=O)OCn1nnc2ccccc2c1=O)N1C(=O)c2ccccc2C1=O` (centres undefined), the cell count in test [1] was found to be 532. Also, the inhibition in test [1] was -15.6% (inactive); in test [3], 15.7% (inactive); in test [7], 12.3% (inactive); in test [8], 21.1% (inactive). Moreover, in test [2], the inhibition of aggregation is 13.2% (inactive). Besides, the nuclei count in test [2] came out at 84.6%; in test [3], 76.4%. Besides, the fluorescence slope in test [4] is -0.62 (inactive); in test [6], 0.00486 (inactive). Also, the NADPH fluorescence slope in test [5] is 2e-05 (inactive).

For the compound `Cc1c(C(=O)NCc2cccnc2)sc2ncn(CC(=O)N3CCCCC3C)c(=O)c12` (centres undefined), the cell count in test [1] came to 477. The inhibition is -7% (inactive) in test [1], -51.3% (inactive) in test [3], 18.5% (inactive) in test [7] and 23.8% (inactive) in test [8]. Also, in test [2], the inhibition of aggregation was -3.4% (inactive). The nuclei count in test [2] turned out to be 89.7%; in test [3], 70.3%. The fluorescence slope in test [4] was -0.555 (inactive); in test [6], 0.00535 (inactive). For the same compound, the NADPH fluorescence slope in test [5] was -1.4e-05 (inactive).

For the compound `CCOc1cc(C(=O)NCC2CCCO2)cc(OCC)c1OCC` (centres undefined), in test [1], the cell count is 430. The inhibition in test [1] was -9.3% (inactive); in test [3] it was -133% (inactive); in test [7] it was 15.1% (inactive); in test [8] it was 9.52% (inactive). Further, the inhibition of aggregation in test [2] is -3.9% (inactive). The nuclei count in test [2] was 106%; in test [3], 102%. Besides, the fluorescence slope in test [4] was -0.213 (inactive); in test [6] it was 0.00818 (inactive). In addition, in test [5], the NADPH fluorescence slope was -3.4e-05 (inactive).

On to `CC1N=C2c3ccccc3N=C(SCc3cc(=O)n4cc(Cl)ccc4n3)N2C1=O` (centres undefined), for which, in test [1], the cell count turned out to be 346. Also, the inhibition in test [1] was 7.6% (inactive); in test [3], 32.4% (inactive); in test [7] it was 13.1% (inactive); in test [8], 18.7% (inactive). In test [2], the inhibition of aggregation was 18.8% (inactive). In addition, the nuclei count worked out at 102% in test [2] and 92.4% in test [3]. Besides, the fluorescence slope in test [4] was -0.478 (inactive); in test [6], 0.00478 (inactive). In addition, the NADPH fluorescence slope in test [5] was -0.0001 (inactive).

On to `O=C(CSc1nc(-c2ccc(F)cc2)cs1)N1CCOCC1`, for which the cell count in test [1] worked out at 311. Further, the inhibition in test [1] was 9.3% (inactive); in test [3], -45.8% (inactive); in test [7], -23.2% (inactive); in test [8] it was -106% (inactive). Also, the inhibition of aggregation in test [2] was 20.5% (inactive). Moreover, the nuclei count was 95.1% in test [2] and 93.6% in test [3]. The fluorescence slope in test [4] was -0.462 (inactive); in test [6], 0.00525 (inactive). For the same compound, in test [5], the NADPH fluorescence slope is 2.4e-05 (inactive).

As to `CCN(c1cccc(C)c1)S(=O)(=O)c1ccc2[nH]c(=O)c(=O)[nH]c2c1`, in test [1], the cell count came to 415. For the same compound, the inhibition in test [1] is 6.2% (inactive); in test [3], -8.3% (inactive); in test [7], 12.5% (inactive); in test [8] it was 21.6% (inactive). Moreover, the inhibition of aggregation in test [2] was 7.1% (inactive). Also, the nuclei count is 93.5% in test [2] and 98% in test [3]. The fluorescence slope is -0.514 (inactive) in test [4] and 0.00491 (inactive) in test [6]. Further, the NADPH fluorescence slope in test [5] is -0.000128 (inactive).
